Blank lines part the entries; values can stand above or below the compound they belong to.
What was measured:
[1] = Displacement of [125I]IMPY from beta amyloid protein plaques in Alzheimer's disease patient brain; design: species or system Homo sapiens
How it was run: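 Competition binding to pooled gray-matter homogenates from four AD brains (approximately 100 mg wet tissue/mL in PBS pH 7.4; 20–50 μg per tube). [125I]2 at 0.04–0.06 nM; inhibitors 10^-5–10^-10 M in PBS with 0.1% BSA; final volume 1 mL. Nonspecific binding with 600 nM 2. Incubated 37 °C, 2 h; GF/B filtration, gamma counting. Ki from nonlinear regression.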

Heart [2] = assay: Biodistribution in ICR mouse heart at 5 to 10 uCi, iv after 2 hrs; format: ADME, organism-based; conditions: in vivo
How it was run: (§1)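 Male ICR mice (22–25 g) under isoflurane anesthesia; [125I] or [18F] tracer (5–10 μCi) in 0.15 mL of 0.1% bovine serum albumin solution injected into the tail vein. Groups of n = 3 per time point, killed by cervical dislocation. Organs removed, weighed and gamma-counted against diluted aliquots of injected dose, giving % dose/organ and % ID/g. Total blood activity assumed as 7% of body weight.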

Muscle tissue [3] = assay: Biodistribution in ICR mouse muscle at 5 to 10 uCi, iv after 2 mins; format: ADME, organism-based; conditions: in vivo; how it was run: as §1
Muscle tissue [4] = assay: Biodistribution in ICR mouse muscle at 5 to 10 uCi, iv after 30 mins; format: ADME, organism-based; conditions: in vivo, 0.5 h; how it was run: as §1
Muscle tissue [5] = assay: Biodistribution in ICR mouse muscle at 5 to 10 uCi, iv after 1 hr; format: ADME, organism-based; conditions: in vivo; how it was run: as §1
Muscle tissue [6] = assay: Biodistribution in ICR mouse muscle at 5 to 10 uCi, iv after 2 hrs; format: ADME, organism-based; conditions: in vivo; how it was run: as §1
Lung [7] = assay: Biodistribution in ICR mouse lung at 5 to 10 uCi, iv after 2 mins; format: ADME, organism-based; conditions: in vivo; how it was run: as §1
Lung [8] = assay: Biodistribution in ICR mouse lung at 5 to 10 uCi, iv after 30 mins; format: ADME, organism-based; conditions: in vivo, 0.5 h; how it was run: as §1
Lung [9] = assay: Biodistribution in ICR mouse lung at 5 to 10 uCi, iv after 1 hr; format: ADME, organism-based; conditions: in vivo; how it was run: as §1
[10] = Partition coefficient, log P of the compound; format: physicochemical; conditions: octanol/water
How it was run: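 [125I] or [18F] tracer mixed with 3 g each of 1-octanol and 0.1 M phosphate buffer pH 7.4. Vortexed 3 min at room temperature, then centrifuged 5 min. Two 0.5 g samples from each layer counted; PC is the ratio of cpm/g in octanol to cpm/g in buffer. The octanol layer was repartitioned until values were consistent.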

Blood [11] = assay: Biodistribution in ICR mouse blood at 5 to 10 uCi, iv after 2 mins; format: ADME, organism-based; conditions: in vivo; how it was run: as §1
Blood [12] = assay: Biodistribution in ICR mouse blood at 5 to 10 uCi, iv after 30 mins; format: ADME, organism-based; conditions: in vivo, 0.5 h; how it was run: as §1
Blood [13] = assay: Biodistribution in ICR mouse blood at 5 to 10 uCi, iv after 1 hr; format: ADME, organism-based; conditions: in vivo; how it was run: as §1
Blood [14] = assay: Biodistribution in ICR mouse blood at 5 to 10 uCi, iv after 2 hrs; format: ADME, organism-based; conditions: in vivo; how it was run: as §1
Heart [15] = assay: Biodistribution in ICR mouse heart at 5 to 10 uCi, iv after 2 mins; format: ADME, organism-based; conditions: in vivo; how it was run: as §1
Heart [16] = assay: Biodistribution in ICR mouse heart at 5 to 10 uCi, iv after 30 mins; format: ADME, organism-based; conditions: in vivo, 0.5 h; how it was run: as §1
Heart [17] = assay: Biodistribution in ICR mouse heart at 5 to 10 uCi, iv after 1 hr; format: ADME, organism-based; conditions: in vivo; how it was run: as §1
Lung [18] = assay: Biodistribution in ICR mouse lung at 5 to 10 uCi, iv after 2 hrs; format: ADME, organism-based; conditions: in vivo; how it was run: as §1
Kidney [19] = assay: Biodistribution in ICR mouse kidney at 5 to 10 uCi, iv after 2 mins; format: ADME, organism-based; conditions: in vivo; how it was run: as §1
Kidney [20] = assay: Biodistribution in ICR mouse kidney at 5 to 10 uCi, iv after 30 mins; format: ADME, organism-based; conditions: in vivo, 0.5 h; how it was run: as §1
Kidney [21] = assay: Biodistribution in ICR mouse kidney at 5 to 10 uCi, iv after 1 hr; format: ADME, organism-based; conditions: in vivo; how it was run: as §1
Kidney [22] = assay: Biodistribution in ICR mouse kidney at 5 to 10 uCi, iv after 2 hrs; format: ADME, organism-based; conditions: in vivo; how it was run: as §1
Spleen [23] = assay: Biodistribution in ICR mouse spleen at 5 to 10 uCi, iv after 2 mins; format: ADME, organism-based; conditions: in vivo; how it was run: as §1
Spleen [24] = assay: Biodistribution in ICR mouse spleen at 5 to 10 uCi, iv after 30 mins; format: ADME, organism-based; conditions: in vivo, 0.5 h; how it was run: as §1
Spleen [25] = assay: Biodistribution in ICR mouse spleen at 5 to 10 uCi, iv after 1 hr; format: ADME, organism-based; conditions: in vivo; how it was run: as §1
Spleen [26] = assay: Biodistribution in ICR mouse spleen at 5 to 10 uCi, iv after 2 hrs; format: ADME, organism-based; conditions: in vivo; how it was run: as §1
Liver [27] = assay: Biodistribution in ICR mouse liver at 5 to 10 uCi, iv after 2 mins; format: ADME, organism-based; conditions: in vivo; how it was run: as §1
Liver [28] = assay: Biodistribution in ICR mouse liver at 5 to 10 uCi, iv after 30 mins; format: ADME, organism-based; conditions: in vivo, 0.5 h; how it was run: as §1
Liver [29] = assay: Biodistribution in ICR mouse liver at 5 to 10 uCi, iv after 1 hr; format: ADME, organism-based; conditions: in vivo; how it was run: as §1
Liver [30] = assay: Biodistribution in ICR mouse liver at 5 to 10 uCi, iv after 2 hrs; format: ADME, organism-based; conditions: in vivo; how it was run: as §1
Zone of skin [31] = assay: Biodistribution in ICR mouse skin at 5 to 10 uCi, iv after 2 mins; format: ADME, organism-based; conditions: in vivo; how it was run: as §1
Zone of skin [32] = assay: Biodistribution in ICR mouse skin at 5 to 10 uCi, iv after 30 mins; format: ADME, organism-based; conditions: in vivo, 0.5 h; how it was run: as §1
Zone of skin [33] = assay: Biodistribution in ICR mouse skin at 5 to 10 uCi, iv after 1 hr; format: ADME, organism-based; conditions: in vivo; how it was run: as §1
Zone of skin [34] = assay: Biodistribution in ICR mouse skin at 5 to 10 uCi, iv after 2 hrs; format: ADME, organism-based; conditions: in vivo; how it was run: as §1
Brain [35] = assay: Biodistribution in ICR mouse brain at 5 to 10 uCi, iv after 2 mins; format: ADME, organism-based; conditions: in vivo; how it was run: as §1
Brain [36] = assay: Biodistribution in ICR mouse brain at 5 to 10 uCi, iv after 30 mins; format: ADME, organism-based; conditions: in vivo, 0.5 h; how it was run: as §1
Brain [37] = assay: Biodistribution in ICR mouse brain at 5 to 10 uCi, iv after 1 hr; format: ADME, organism-based; conditions: in vivo; how it was run: as §1
Brain [38] = assay: Biodistribution in ICR mouse brain at 5 to 10 uCi, iv after 2 hrs; format: ADME, organism-based; conditions: in vivo; how it was run: as §1
Thyroid gland [39] = assay: Biodistribution in ICR mouse thyroid at 5 to 10 uCi, iv after 2 mins; format: ADME, organism-based; conditions: in vivo; how it was run: as §1
Thyroid gland [40] = assay: Biodistribution in ICR mouse thyroid at 5 to 10 uCi, iv after 30 mins; format: ADME, organism-based; conditions: in vivo, 0.5 h; how it was run: as §1
Thyroid gland [41] = assay: Biodistribution in ICR mouse thyroid at 5 to 10 uCi, iv after 1 hr; format: ADME, organism-based; conditions: in vivo; how it was run: as §1
Thyroid gland [42] = assay: Biodistribution in ICR mouse thyroid at 5 to 10 uCi, iv after 2 hrs; format: ADME, organism-based; conditions: in vivo; how it was run: as §1

- Ki [1]: 0.01 µM
SMILES: CN(C)c1ccc(-c2cn(-c3ccc(OCCO)cc3)nn2)cc1

- Ki [1]: 0.0084 µM
SMILES: CN(C)c1ccc(-c2cn(-c3ccc(OCCOCCOCCF)cc3)nn2)cc1

- Ki [1]: 0.03 µM
SMILES: CNc1ccc(-c2cn(-c3ccc(OCCOCCOCCF)cc3)nn2)cc1

- Drug uptake (Heart [2]): 0.56 % ID/g
- Drug uptake (Muscle tissue [3]): 0.76 % ID/g
- Drug uptake (Muscle tissue [4]): 1.11 % ID/g
- Drug uptake (Muscle tissue [5]): 0.61 % ID/g
- Drug uptake (Muscle tissue [6]): 0.36 % ID/g
- Drug uptake (Lung [7]): 8.93 % ID/g
- Drug uptake (Lung [8]): 2.55 % ID/g
- Drug uptake (Lung [9]): 1.66 % ID/g
- logP [10]: 3.4
- Drug uptake (Blood [11]): 2.84 % ID/g
- Drug uptake (Blood [12]): 1.63 % ID/g
- Drug uptake (Blood [13]): 1.33 % ID/g
- Drug uptake (Blood [14]): 1.21 % ID/g
- Drug uptake (Heart [15]): 6.61 % ID/g
- Drug uptake (Heart [16]): 1.34 % ID/g
- Drug uptake (Heart [17]): 0.78 % ID/g
- Drug uptake (Lung [18]): 1.43 % ID/g
- Drug uptake (Kidney [19]): 11.5 % ID/g
- Drug uptake (Kidney [20]): 3.66 % ID/g
- Drug uptake (Kidney [21]): 2.13 % ID/g
- Drug uptake (Kidney [22]): 1.52 % ID/g
- Drug uptake (Spleen [23]): 5.32 % ID/g
- Drug uptake (Spleen [24]): 1.35 % ID/g
- Drug uptake (Spleen [25]): 0.89 % ID/g
- Drug uptake (Spleen [26]): 0.69 % ID/g
- Drug uptake (Liver [27]): 17.4 % ID/g
- Drug uptake (Liver [28]): 6.93 % ID/g
- Drug uptake (Liver [29]): 3.74 % ID/g
- Drug uptake (Liver [30]): 2.49 % ID/g
- Drug uptake (Zone of skin [31]): 0.71 % ID/g
- Drug uptake (Zone of skin [32]): 2.2 % ID/g
- Drug uptake (Zone of skin [33]): 1.93 % ID/g
- Drug uptake (Zone of skin [34]): 1.19 % ID/g
- Drug uptake (Brain [35]): 7.22 % ID/g
- Drug uptake (Brain [36]): 1.94 % ID/g
- Drug uptake (Brain [37]): 0.64 % ID/g
- Drug uptake (Brain [38]): 0.29 % ID/g
- Drug uptake (Thyroid gland [39]): 3.17 % ID/g
- Drug uptake (Thyroid gland [40]): 11 % ID/g
- Drug uptake (Thyroid gland [41]): 17 % ID/g
- Drug uptake (Thyroid gland [42]): 89.1 % ID/g
SMILES: CN(C)c1ccc(-c2cn(-c3ccc([125I])cc3)nn2)cc1
